Test results published in ChEMBL document CHEMBL1134502, “Aromatic quinolinecarboxamides as selective, orally active antibody production inhibitors for prevention of acute xenograft rejection” (J Med Chem, 2001).

How the values were obtained:
Jurkat = test: In vitro inhibition of Jurkat cell proliferation.; format: functional, cell-based; details: Homo sapiens
Outline: (§1)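 Murine B-cells stimulated with TNP-LPS (T-cell-independent type 1) were read for antibody production, the mouse MLR for T-cell activity, and Jurkat proliferation for cytotoxicity. Values are IC50 ± SE in µM, the mean of at least four independent determinations.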

Mus musculus [1] = species: Mus musculus; test: In vitro T-cell immunosuppressive activity in the mouse mixed lymphocyte reaction (MLR); format: functional; outline: as §1
Mus musculus [2] = test: In vivo inhibition of TNP-specific immunoglobulin G production at 10 mg/kg/day oral administration.; format: functional
Outline: (§2)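 OF1 mice were immunized iv with TNP-LPS and dosed on day 0 plus the three following days (four doses). The sc vehicle was polyethoxylated castor oil/EtOH; the po vehicle was Labrafil/EtOH/corn oil. Mice were bled on day 6, and serum DNP-specific IgM or IgG was titred by ELISA on DNP-BSA plates at a defined OD405.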

Mus musculus [3] = test: In vivo inhibition of TNP-specific immunoglobulin G production at 3 mg/kg/day subcutaneous administration.; format: functional; details: sc; outline: as §2
Mus musculus [4] = test: In vivo inhibition of TNP-specific immunoglobulin G production at 30 mg/kg/day subcutaneous administration.; format: functional; details: sc; outline: as §2
Mus musculus [5] = test: In vivo inhibition of TNP-specific immunoglobulin G production at 50 mg/kg/day subcutaneous administration.; format: functional; details: sc; outline: as §2
Mus musculus [6] = test: In vivo inhibition of TNP-specific immunoglobulin M production at 10 mg/kg/day, po; format: functional; outline: as §2
Mus musculus [7] = test: In vivo inhibition of TNP-specific immunoglobulin M production at 3 mg/kg/day, sc; format: functional; details: route subcutaneous; outline: as §2
Mus musculus [8] = test: In vivo inhibition of TNP-specific immunoglobulin M production at 30 mg/kg/day, sc; format: functional; details: route subcutaneous; outline: as §2
Mus musculus [9] = test: In vivo inhibition of TNP-specific immunoglobulin M production at 50 mg/kg/day, sc; format: functional; details: route subcutaneous; outline: as §2
Mus musculus [10] = test: Survival period of mice in days after xenotransplantation and for a dose of 3 mg/kg (Histology = antibody-mediated rejection).; format: functional
Mus musculus [11] = test: Survival period of mice in days after xenotransplantation and for a dose of 30 mg/kg (Histology = antibody-mediated rejection, Chronic rejection).; format: functional
Mus musculus [12] = test: Survival period of mice in days after xenotransplantation and for a dose of 50 mg/kg (Histology = no antibody-mediated rejection).; format: functional
[13] = In vitro inhibition of Ab formation from trinitrophenyl-lipopolysaccharide (TNP-LPS) B-cells.; format: functional; details: Mus musculus; outline: as §1

| Structure (SMILES) | IC50 (Jurkat) [µM] | IC50 (Mus musculus [1]) [µM] | inhibition in vivo at 10 mg/kg/day (Mus musculus [2]) [%] | inhibition in vivo at 3 mg/kg/day (Mus musculus [3]) [%] | inhibition in vivo at 30 mg/kg/day (Mus musculus [4]) [%] | inhibition in vivo at 50 mg/kg/day (Mus musculus [5]) [%] | inhibition in vivo at 10 mg/kg/day (Mus musculus [6]) [%] | inhibition in vivo at 3 mg/kg/day (Mus musculus [7]) [%] | inhibition in vivo at 30 mg/kg/day (Mus musculus [8]) [%] | inhibition in vivo at 50 mg/kg/day (Mus musculus [9]) [%] | Survival (Mus musculus [10]) [days] | Survival (Mus musculus [11]) [days] | Survival (Mus musculus [12]) [days] | IC50 [13] [µM] |
| --- | --- | --- | --- | --- | --- | --- | --- | --- | --- | --- | --- | --- | --- | --- |
| C/C=C/C[C@@H](C)[C@@H](O)[C@H]1C(=O)N[C@@H](CC)C(=O)N(C)CC(=O)N(C)[C@@H](CC(C)C)C(=O)N[C@@H](C(C)C)C(=O)N(C)[C@@H](CC(C)C)C(=O)N[C@@H](C)C(=O)N[C@H](C)C(=O)N(C)[C@@H](CC(C)C)C(=O)N(C)[C@@H](CC(C)C)C(=O)N(C)[C@@H](C(C)C)C(=O)N1C [CYCLOSPORINE] | > 10 | – | – | – | – | – | – | – | – | – | – | – | – | – |
| Cc1oncc1C(=O)Nc1ccc(C(F)(F)F)cc1 [LEFLUNOMIDE] | 34.6 | 11.4 | < 0 | < 0 | 39 | 85 | 5 | < 0 | 37 | 71 | 7 | >7 | >28 | 5.1 |
